High-throughput results: PubChem BioAssay, several laboratories
SMARCA2 act: increases SMARCA2 function in MMTV reporter cells | MG213 cells, MMTV-luciferase reporter, dexamethasone, overnight | activation, % at 9.1 µM | 370,000 compounds, 1% hits; in the data active = activation above about 7.8%
GASC-1 inh: inhibitors of human GASC-1 (JMJD2C) demethylase; Q9H3R0; GST-JMJD2C(1-420) H3K9me3 demethylation, DELFIA europium; inhibition, % at 2.35 µM; 330,000 compounds, 0.069% hits; AID 2099;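 active = more than half of a compound's replicate wells show inhibition beyond 50%, single wells judged on their own value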;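 note: signal counts dimethyl H3K9 product captured on neutravidin plate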
NR2E3 ag-1: NR2E3 (human) agonism; Q9Y5X4; GST-NR2E3/biotin-RetCOR TR-FRET, 1536-well; inhibition of corepressor binding, % at 4.78 µM; 320,000 compounds, 0.12% hits; AID 2300;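 active = percent inhibition above the cutoff of mean plus 3 SD of all tested compounds, set per screening campaign, cut at about 20% in these data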
Target sequence (Q9Y5X4 whole entry, looked up): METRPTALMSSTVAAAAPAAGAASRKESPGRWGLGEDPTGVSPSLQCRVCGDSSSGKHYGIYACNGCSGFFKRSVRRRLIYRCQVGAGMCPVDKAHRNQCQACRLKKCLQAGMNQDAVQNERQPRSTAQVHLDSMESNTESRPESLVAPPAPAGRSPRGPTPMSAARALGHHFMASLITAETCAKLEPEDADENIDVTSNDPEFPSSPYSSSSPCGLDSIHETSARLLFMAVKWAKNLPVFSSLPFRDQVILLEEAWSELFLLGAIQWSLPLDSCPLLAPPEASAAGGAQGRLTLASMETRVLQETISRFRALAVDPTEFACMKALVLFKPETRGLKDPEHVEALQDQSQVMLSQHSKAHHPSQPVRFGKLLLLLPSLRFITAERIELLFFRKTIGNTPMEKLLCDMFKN
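Test system – NR2E3–RetCOR corepressor complex · Quantity – NR2E3 fusion 1.35 nM · Buffer or medium – Tris pH 7.5 · Incubation – Compound–protein incubation for 5 h at 4 °C · Technique – TR-FRET, Eu(K)-anti-GST donor, streptavidin-D2 acceptor, ex 340, em 617/671 nm · Evaluation – percent inhibition of 671/617 nm emission ratio versus biotin and DMSO controls · Plate – 1536-well format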
NR2E3 ag-2: agonists of human NR2E3 nuclear receptor; AID 602229; CHO-S Gal4-NCOR/VP16-NR2E3 two-hybrid, luciferase; Q9Y5X4; 360,000 compounds, 0.35% hits; inhibition of corepressor binding, % at 3.98 µM;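 active = inhibition above the mean of all tested compounds plus 3 SD, cut at about 70% in these data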;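 note: higher means lower luciferase signal from less NR2E3 corepressor binding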
DAX1 inh-1: DAX1 (NR0B1) inhibition, primary screen; inhibition, % at 6.8 µM; 370,000 compounds, 1.1% hits; AID 652010; HEK293T StAR-luciferase reporter, SF-1/DAX-1 repression relief;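 active = inhibition above the mean over all tested compounds plus 3 SD, cut at about 3.6% in these data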;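 note: higher inhibition means more luminescence from relief of DAX-1 repression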
DAX1 inh-2: inhibitors of human orphan nuclear receptor DAX1 (NR0B1); AID 504766; 340,000 compounds, 0.99% hits; P51843; inhibition, % at 6.75 µM; HEK293 Gal4-DAX1 luciferase reporter, luminescence;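 active = inhibition above the mean over all tested compounds plus 3 SD, cut at about 4.2% in these data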;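 note: inhibition shows as a rise in luminescence from relieved DAX1 repression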
Each line names hits and unclear results; the compound was inactive in the other large screens. This is a sample that favours compounds with a hit; in the whole collection about 3.2% have one here.

O=C(CCc1ccccc1)Nc1cc2c(cc1Cl)OCCO2	DAX1 inh-1 3.9
O=C(CN1C(=O)NC2(CCCCCC2)C1=O)Nc1ccccc1[N+](=O)[O-]	none (no result: NR2E3 ag-1)
Cn1c(N)c(C(=O)Nc2ccccc2F)sc1=S	none (no result: GASC-1 inh)
CN(Cc1cccc(Cl)c1)C(=O)C1CCC(=O)N(C2CC2)C1 (stereo not drawn)	none
Cc1ccc(NC(=O)/C(C#N)=C(\N)C(Cl)(Cl)Cl)nc1	DAX1 inh-2 8.1 (no result: SMARCA2 act, DAX1 inh-1)
O=C(NC1CCc2ccccc21)c1cc(COc2cncc(Cl)c2)on1 (stereo not drawn)	GASC-1 inh 60.0
O=C(Nc1cc(C(F)(F)F)ccc1N1CCOCC1)c1cn2ccccc2n1	DAX1 inh-2 6.6
O=C(NN=Cc1ccc2c(c1)OCO2)c1ccncc1	none (no result: GASC-1 inh, NR2E3 ag-1)
O=C(N/N=C/c1ccccc1)c1[nH]ncc1Br	DAX1 inh-2 4.2
CCOc1ccc(C(=O)CC(Sc2ccc(C)cc2)C(=O)O)cc1 (stereo not drawn)	none
COCCNC(=O)c1ccccc1NC(=O)Nc1ccccc1	none
COc1ccc(C(=O)CC(Sc2ccccc2N)c2ccc(OC)cc2)cc1 (stereo not drawn)	DAX1 inh-1 4.1 (no result: GASC-1 inh, NR2E3 ag-1)
CC(=NN1CCN(Cc2ccccc2Cl)CC1)c1ccc(O)cc1	none (no result: GASC-1 inh, NR2E3 ag-1, NR2E3 ag-2, DAX1 inh-2)
CCNC(=O)C[C@H]1CC[C@H]2[C@@H](COc3ccc(NC(=O)Nc4ccccc4)cc3C(=O)N2C)O1	none (no result: GASC-1 inh, NR2E3 ag-1, NR2E3 ag-2, DAX1 inh-2)
Cc1ccc(CN2C(C(=O)NC3CCCC3)CSCCS2(=O)=O)cc1 (stereo not drawn)	none (no result: GASC-1 inh, NR2E3 ag-1, NR2E3 ag-2, DAX1 inh-2)
Cc1ccc(O)c(NC(=O)C2=CC(c3ccco3)=NS(=O)(=O)N2C)c1	none
O=C(CCN1C(=O)/C(=C\c2ccccc2F)SC1=S)Nc1ccc(C(=O)O)c(O)c1	DAX1 inh-1 3.9
COc1ccc(CNC(=O)[C@H](C)NC(=O)C2CCN(C(=O)[C@@H](N)CCSC)CC2)cc1	DAX1 inh-2 4.4
Fc1ccc(COc2ccc(C(=S)N3CCCC3)cc2)cc1	DAX1 inh-2 4.3
Cc1ccc(C(=O)NC2CCN(CC(=O)NCc3cccs3)CC2)cc1	none
O=C1C[C@@H](c2ccccc2)N=C2N(Cc3ccc4c(c3)OCO4)C/C(=C/c3ccccc3)N12	none (no result: GASC-1 inh, NR2E3 ag-1, NR2E3 ag-2, DAX1 inh-2)
CCc1ccc(S(=O)(=O)Nc2c(C)nc3nc[nH]n3c2=O)cc1	DAX1 inh-2 8.0
CC(C)(C)OC(=O)NCc1ccccc1/C=C/S(=O)(=O)NCc1ccc(F)cc1	none (no result: GASC-1 inh, NR2E3 ag-1, NR2E3 ag-2, DAX1 inh-2)
CSc1ccccc1C(=O)Nc1nc2ccccc2[nH]1	DAX1 inh-1 3.8
COc1cc(C(C)=O)ccc1OCC(O)CN(CCO)Cc1ccccc1 (stereo not drawn)	DAX1 inh-2 7.2
O=C(COc1ccccc1)Nc1nc2ccccc2[nH]1	SMARCA2 act 7.8
COC(C(=O)NNC(=O)Cc1ccc(Cl)cc1)c1ccccc1 (stereo not drawn)	DAX1 inh-2 4.3
COc1ccc(CNC(=O)[C@H](C)NC(=O)C2CCN(C(=O)[C@@H](N)Cc3ccccc3)CC2)cc1	DAX1 inh-2 6.1
Cc1ccc(Cl)cc1-c1cc(C(=O)Nc2ccc(F)cc2)[nH]n1	DAX1 inh-1 4.1 (no result: GASC-1 inh, NR2E3 ag-1, DAX1 inh-2)
CC(=O)CC[C@H]1CC[C@]2(CCCN(C(=O)C3CCCC3)C2)O1	none (no result: GASC-1 inh, NR2E3 ag-1, NR2E3 ag-2, DAX1 inh-2)
Cc1cc(NS(=O)(=O)c2ccc(NC(=O)CSc3nnc(SCc4ccc(Cl)cc4)s3)cc2)nc(C)n1	none (no result: GASC-1 inh, NR2E3 ag-1, NR2E3 ag-2, DAX1 inh-2)
N/C(=N\OC(=O)COc1ccc(Cl)cc1Cl)c1ccncc1	DAX1 inh-1 4.0, DAX1 inh-2 6.2 (no result: GASC-1 inh, NR2E3 ag-1)
CC(C)CNC(=O)OCc1cn(Cc2ccc(F)cc2F)nn1	none (no result: GASC-1 inh, NR2E3 ag-1, NR2E3 ag-2, DAX1 inh-2)
Cc1[nH]nc(Nc2ccc(Br)cc2)c1[N+](=O)[O-]	DAX1 inh-2 5.6
O=C(c1ccc(C(F)(F)F)cc1)N(CCCn1ccnc1)C(c1ccccn1)c1nc2ccccc2[nH]1 (stereo not drawn)	none (no result: GASC-1 inh, NR2E3 ag-1, DAX1 inh-2)
CNC(=O)C[C@H]1CC[C@H]2[C@@H](COc3ccc(NC(=O)Nc4ccccc4)cc3C(=O)N2C)O1	none (no result: GASC-1 inh, NR2E3 ag-1, NR2E3 ag-2, DAX1 inh-2)
O=C(N/N=C/c1ccco1)c1[nH]ncc1Br	DAX1 inh-2 7.1 (no result: NR2E3 ag-1)
CCO/N=C(\C)c1c(O)cc(C(C)C)n(-c2ccccc2)c1=O	none
